# Experimental data pooled from the literature.
# Protocols differ between the studies behind these lines.
# Target: Myosin light chain kinase (MYLK3, Homo sapiens, UniProt Q32MK0)
# Residues used in one study (Q32MK0 1-819): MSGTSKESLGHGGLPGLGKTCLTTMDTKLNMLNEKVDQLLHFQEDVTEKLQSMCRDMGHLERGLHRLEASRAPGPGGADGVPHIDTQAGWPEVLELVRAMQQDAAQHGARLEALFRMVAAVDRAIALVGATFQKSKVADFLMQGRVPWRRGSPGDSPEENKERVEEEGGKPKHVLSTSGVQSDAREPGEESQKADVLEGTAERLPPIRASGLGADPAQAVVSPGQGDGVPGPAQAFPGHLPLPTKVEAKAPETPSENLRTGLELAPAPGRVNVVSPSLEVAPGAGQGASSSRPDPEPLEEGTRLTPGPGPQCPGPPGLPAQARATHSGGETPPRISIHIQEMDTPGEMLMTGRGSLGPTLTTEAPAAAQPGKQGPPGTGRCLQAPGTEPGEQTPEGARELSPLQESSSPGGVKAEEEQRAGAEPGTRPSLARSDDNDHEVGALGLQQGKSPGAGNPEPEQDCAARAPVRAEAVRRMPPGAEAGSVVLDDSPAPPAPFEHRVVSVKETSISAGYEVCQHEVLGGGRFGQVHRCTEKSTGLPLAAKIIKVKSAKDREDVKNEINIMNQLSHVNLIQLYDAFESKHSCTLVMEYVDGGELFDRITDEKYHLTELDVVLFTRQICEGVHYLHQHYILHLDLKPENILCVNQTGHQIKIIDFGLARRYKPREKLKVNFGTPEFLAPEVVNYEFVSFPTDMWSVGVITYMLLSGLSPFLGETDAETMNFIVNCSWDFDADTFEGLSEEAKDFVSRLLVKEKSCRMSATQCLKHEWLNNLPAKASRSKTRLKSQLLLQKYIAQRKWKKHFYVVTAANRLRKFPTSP
SMILES,read-out,action,method,concentration,endpoint,value
COc1ncccc1-c1cnn2ccc(N3CCN(C(=O)OC(C)C)CC3)nc12,binding,,competition with immobilised ligand,1 µM,remaining binding,100%
Nc1ncc(-c2nc(N3CCOCC3)nc(N3CCOCC3)n2)c(C(F)F)n1,binding,,competition with immobilised ligand,10 µM,remaining binding,84%
Cn1cc(-c2cc(F)cc(N3CCn4c(cc5c4CCCC5)C3=O)c2CO)cc(Nc2ccc(N3CCN(C4COC4)CC3)cn2)c1=O,enzyme activity,inhibitor,,0.1 µM,inhibition,-5%
N#CC1(c2ccccn2)CCN(Cc2cc(C(=O)O)c(=O)n3ccccc23)CC1,cell-free assay,,competition with immobilised ligand,1 µM,remaining binding,87%
COc1cc(Nc2ncc(F)c(Nc3ccc4c(n3)NC(=O)C(C)(C)O4)n2)cc(OC)c1OC,binding,,competition with immobilised ligand,10 µM,inhibition,30%
Cn1cncc1[C@](O)(COc1ccc(C#N)cc1-c1ccc(OC(F)(F)F)cc1)c1ccc(C#N)cc1,cell-free assay,,competition with immobilised ligand,1 µM,remaining binding,100%
Cn1cc(-c2cccc(N3CCc4c(sc5c4CC(C)(C)C5)C3=O)c2CO)cc(Nc2ccncn2)c1=O,enzyme activity,inhibitor,,1 µM,inhibition,-8%
Cc1nn(C)cc1-c1nc2c(N3CCN(Cc4ccc(Cl)cc4)CC3)c(Cl)cnc2[nH]1,binding,,competition with immobilised ligand,1 µM,remaining binding,100%
